Measurements taken from ChEMBL document CHEMBL1125485, “Inhibitors of blood platelet cAMP phosphodiesterase. 2. Structure-activity relationships associated with 1,3-dihydro-2H-imidazo[4,5-b]quinolin-2-ones substituted with functionalized side chains” (J Med Chem, 1992).
pEC50, pIC50: −log10 of the molar value.

Experiments:
[1] = species on record: Oryctolagus cuniculus; assay: Inhibition of platelet aggregation using collagen as activating agent in rabbit platelet rich plasma (PRP); format: functional
Outline: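 Rabbit platelet-rich plasma, aggregation triggered by ADP or collagen after 3 min preincubation of PRP with drug. Single or duplicate determinations, reference agent included.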

[2] = target: cGMP-dependent 3',5'-cyclic phosphodiesterase (Homo sapiens, UniProt O00408); assay: Inhibition of human platelet PDE by inhibiting cyclic Guanosine monophosphate (cGMP) hydrolysis
cGMP-dependent 3',5'-cyclic phosphodiesterase, sequence (O00408 whole entry): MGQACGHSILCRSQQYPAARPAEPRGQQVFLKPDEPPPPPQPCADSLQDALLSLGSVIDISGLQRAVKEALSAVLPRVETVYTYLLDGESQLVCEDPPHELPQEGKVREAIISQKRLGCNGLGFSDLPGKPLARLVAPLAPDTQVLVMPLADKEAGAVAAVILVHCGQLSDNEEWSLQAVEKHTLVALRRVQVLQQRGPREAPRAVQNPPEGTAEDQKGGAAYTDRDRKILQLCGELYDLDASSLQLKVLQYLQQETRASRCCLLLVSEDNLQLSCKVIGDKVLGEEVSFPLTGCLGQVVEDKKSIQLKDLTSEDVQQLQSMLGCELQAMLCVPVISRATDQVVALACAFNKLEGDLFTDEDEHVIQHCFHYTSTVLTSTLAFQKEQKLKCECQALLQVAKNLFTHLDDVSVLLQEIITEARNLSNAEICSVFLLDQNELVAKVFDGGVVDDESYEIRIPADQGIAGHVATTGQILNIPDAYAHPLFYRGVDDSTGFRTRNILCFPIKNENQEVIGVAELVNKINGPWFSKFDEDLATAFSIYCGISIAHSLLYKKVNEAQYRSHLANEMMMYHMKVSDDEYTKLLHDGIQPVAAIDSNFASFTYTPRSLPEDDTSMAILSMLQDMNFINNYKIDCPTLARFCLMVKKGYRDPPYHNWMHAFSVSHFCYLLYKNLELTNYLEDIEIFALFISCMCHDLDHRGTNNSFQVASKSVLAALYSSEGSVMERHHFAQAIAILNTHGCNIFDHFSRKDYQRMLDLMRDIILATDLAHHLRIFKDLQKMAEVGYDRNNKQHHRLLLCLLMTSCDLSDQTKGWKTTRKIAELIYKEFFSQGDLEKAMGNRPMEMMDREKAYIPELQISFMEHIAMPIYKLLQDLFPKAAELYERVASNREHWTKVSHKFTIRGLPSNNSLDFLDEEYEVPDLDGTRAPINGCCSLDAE

[3] = target: Phosphodiesterase 3 (Homo sapiens, UniProt Q14432+Q13370); assay: Inhibition of human platelet PDE by inhibiting cyclic Adenosine monophosphate (cAMP) hydrolysis
[4] = species on record: Rattus norvegicus; assay: Oral efficacy in rats using the ex vivo aggregatory protocol; format: functional
Outline: (§1)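 Rats given compound orally, then ADP-induced platelet aggregation measured ex vivo.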

[5] = tested on: Rattus norvegicus; assay: Percent inhibition of oral efficacy in rats using the ex vivo aggregatory protocol at 10 mg/kg; format: functional; outline: as §1

SMILES	pEC50 [1]	pIC50 [2]	IC50 [3] [nM]	ED50 [4] [mg/kg]	inhibition in vivo at 10 mg/kg [5] [%]
Cn1c(O)nc2nc3ccc(OCCCC(=O)N4CCCCC4)cc3cc21	5.61	4.22			
O=C(O)CCCOc1ccc2c(c1)CN1CC(=O)NC1=N2	5.46		40		
OCCCCCc1ccc2[nH]c3nc(O)nc-3cc2c1	6.66		100	> 10	26
NC(=O)CCCOc1ccc2[nH]c3nc(O)nc-3cc2c1	5.60	< 4.00	8		
OCCCOc1ccc2[nH]c3nc(O)nc-3cc2c1	6.82	4.30	9		
CN(C(=O)CCCOc1ccc2nc3c(cc2c1)nc(O)n3C)C1CCCCC1	6.89		100	< 10	68
COC(=O)CCCCc1ccc2[nH]c3nc(O)nc-3cc2c1	6.57		900	> 10	29
Cn1c(O)nc2nc3ccc(OCCCC(=O)O)cc3cc21	< 3.97	5.00	600	> 10	
O=C(O)CN(C(=O)CCCOc1ccc2[nH]c3nc(O)nc-3cc2c1)C1CCCCC1	6.34		0.3		
OCCCc1ccc2[nH]c3nc(O)nc-3cc2c1	6.39		60		
O=C(O)CCCCc1ccc2[nH]c3nc(O)nc-3cc2c1	4.68	5.00	20		
N#CCCCCOc1ccc2[nH]c3nc(O)nc-3cc2c1	6.89		100		
COC(=O)CCCCOc1ccc2nc3nc(O)n(C)c3cc2c1		4.00	5000		
O=C(O)COc1ccc2[nH]c3nc(O)nc-3cc2c1	6.12	4.30	70	< 10	61
Cn1c(O)nc2nc3ccc(OCCCS(=O)(=O)c4ccccc4)cc3cc21	4.82		300		
O=C(CCCCc1ccc2[nH]c3nc(O)nc-3cc2c1)NC1CCCCC1	6.72		300		
CN(C(=O)CCCCOc1ccc2nc3nc(O)n(C)c3cc2c1)C1CCCCCC1		5.00	600	> 10	43
O=C(CCCCc1ccc2[nH]c3nc(O)nc-3cc2c1)NC12C[C@H]3C[C@@H](C1)C[C@@H](C2)C3	6.52		6		
Oc1nc2cc3cc(OCCCc4nnn[nH]4)ccc3[nH]c-2n1	5.80		3		
COC(=O)CCCOc1ccc2nc3c(cc2c1)nc(O)n3C	6.77		2000		

SMILES	pEC50 [1]	pIC50 [2]	IC50 [3] [nM]	ED50 [4] [mg/kg]	inhibition in vivo at 10 mg/kg [5] [%]
COC(=O)CCCOc1ccc2nc3c(cc2c1)n(C)c(=O)n3C	4.26		40000		
Oc1nc2cc3cc(OCCCCc4nnn[nH]4)ccc3[nH]c-2n1	6.00		10		
CNC(=O)CCCOc1ccc2[nH]c3nc(O)nc-3cc2c1	6.08		7	< 10	57
O=C(CCCOc1ccc2[nH]c3nc(O)nc-3cc2c1)N1CCCCC1		< 4.00	20	< 10	57
CCOC(=O)CCCOc1ccc2c(c1)CN1CC(=O)NC1=N2			70		
CCOC(=O)COc1ccc2[nH]c3nc(O)nc-3cc2c1	5.12				
Cn1c(O)nc2nc3ccc(OCCCCC(=O)O)cc3cc21	< 4.00	5.00	80		
CN(C(=O)CCCCOc1ccc2nc3nc(O)n(C)c3cc2c1)C1CCCCC1		4.22	500	10	
CCOC(=O)CCc1ccc2[nH]c3nc(O)nc-3cc2c1	6.85		600		
O=C(CCCCc1ccc2[nH]c3nc(O)nc-3cc2c1)N1CCCCC1	6.77		60		
O=C(O)CCCCOc1ccc2nc3[nH]c(=O)[nH]c3cc2c1	< 3.97	4.52			
O=C(O)CCCCCOc1ccc2[nH]c3nc(O)nc-3cc2c1	6.02	5.15	4		
CN(C(=O)CCCOc1ccc2nc3c(cc2c1)n(C)c(=O)n3C)C1CCCCC1	4.87		5000		
O=C(O)C1CCN(C(=O)CCCOc2ccc3[nH]c4nc(O)nc-4cc3c2)CC1	6.74		20		
Cn1c(=O)n(C)c2nc3ccc(OCCCC(=O)O)cc3cc21	5.90		4000		
COC(=O)CCCOc1ccc2nc3[nH]c(=O)n(C)c3cc2c1		4.00			
COC(=O)CCCCOc1ccc2[nH]c3nc(O)nc-3cc2c1		< 4.00			
CCOCCOc1ccc2[nH]c3nc(O)nc-3cc2c1	5.89		50		
CC(=O)OCCCCOc1ccc2[nH]c3nc(O)nc-3cc2c1	6.49		40		

Continued, in another order:

pEC50 [1]	pIC50 [2]	IC50 [3] [nM]	SMILES	ED50 [4] [mg/kg]	inhibition in vivo at 10 mg/kg [5] [%]
7.15		80	CC(=O)CCCOc1ccc2[nH]c3nc(O)nc-3cc2c1		
7.19		20	OCC(O)COc1ccc2[nH]c3nc(O)nc-3cc2c1 (centres undefined)		
7.52		100	CC(=O)OCCCOc1ccc2[nH]c3nc(O)nc-3cc2c1		
7.00		1000	Cn1c(O)nc2cc3cc(OCCCC(=O)O)ccc3nc21	< 10	59
7.05	4.00	5	CCOC(=O)C1CCN(C(=O)CCCOc2ccc3[nH]c4nc(O)nc-4cc3c2)CC1	9.6	
7.70		20	CCOC(=O)CCCOc1ccc2[nH]c3nc(O)nc-3cc2c1		
8.70	5.30	0.4	CN(C(=O)CCCCOc1ccc2nc3[nH]c(=O)[nH]c3cc2c1)C1CCCCCC1		
8.15	< 4.00		O=C(CCCOc1ccc2nc3[nH]c(=O)[nH]c3cc2c1)NC1CCCCC1		31
8.05	5.52	2	CCOC(=O)CN(C(=O)CCCOc1ccc2[nH]c3nc(O)nc-3cc2c1)C1CCCCC1		
7.59		40	CN(C(=O)CCCCc1ccc2[nH]c3nc(O)nc-3cc2c1)C1CCCCC1		
8.30			CN(C(=O)CCCOc1ccc2[nH]c3nc(O)nc-3cc2c1)C1CCCCCC1		
7.70	4.40		O=C(CCCOc1ccc2nc3[nH]c(=O)[nH]c3cc2c1)N1CCOCC1		
7.35	< 4.00	4	Oc1nc2cc3cc(OCCCCc4nnnn4C4CCCCC4)ccc3[nH]c-2n1		44
7.15		30	CC(=O)OCCOc1ccc2[nH]c3nc(O)nc-3cc2c1		
8.40	< 4.00	20	OCCOc1ccc2[nH]c3nc(O)nc-3cc2c1	< 10	
9.70	5.30	2	CN(C(=O)CCCCOc1ccc2[nH]c3nc(O)nc-3cc2c1)C1CCCCC1		
7.30	< 4.00	2	O=c1[nH]c2cc3cc(OCCCS(=O)(=O)c4ccccc4)ccc3nc2[nH]1		
8.70	5.26	0.5	COC(=O)CN(C(=O)CCCOc1ccc2[nH]c3nc(O)nc-3cc2c1)C1CCCCC1	3	
7.68		300	CC(C)OC(=O)CCCOc1ccc2[nH]c3nc(O)nc-3cc2c1	> 10	24
8.40		20	O=C(CCCOc1ccc2[nH]c3nc(O)nc-3cc2c1)NC1CCCC1		
7.15		100	CC(O)CCCOc1ccc2[nH]c3nc(O)nc-3cc2c1 (centres undefined)		
8.00	5.15	100	CN(C(=O)CCCOc1ccc2nc3nc(O)n(C)c3cc2c1)C1CCCCCC1	10	
7.48	4.70	6	OCCCCOc1ccc2[nH]c3nc(O)nc-3cc2c1	> 10	47
8.22	5.15	3	CN(C(=O)CCCCCOc1ccc2nc3[nH]c(=O)[nH]c3cc2c1)C1CCCCC1		
7.57	< 4.00	60	COC(=O)CCCCCOc1ccc2nc3[nH]c(=O)[nH]c3cc2c1		
7.30	4.00	1	O=C(CCCOc1ccc2[nH]c3nc(O)nc-3cc2c1)NC12C[C@H]3C[C@@H](C1)C[C@@H](C2)C3	4	
7.48		6	N#CCCCOc1ccc2[nH]c3nc(O)nc-3cc2c1		
7.40	5.10	200	CN(C(=O)CCCOc1ccc2nc3nc(O)n(C)c3cc2c1)C1CCCCC1		
8.10		10	O=C(CCCOc1ccc2[nH]c3nc(O)nc-3cc2c1)NC1CCCCCC1	5.4	
7.10		3	CN(C(=O)CCCOc1ccc2c(c1)CN1CC(=O)NC1=N2)C1CCCCC1 [LIXAZINONE]		
